Source: ChEMBL document CHEMBL2169868, “Flavone-based novel antidiabetic and antidyslipidemic agents” (J Med Chem, 2012)

How the values were obtained:
[1] = Plasma clearance in Sprague-Dawley rat at 25 mg/kg, po by LC-MS/MS method; assay type: ADME, organism-based; set-up: dose 25 mg/kg, route oral
How it was run: (§1)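 Male Sprague−Dawley rats given a single 25 mg/kg oral dose (aqueous 0.5% methyl cellulose suspension for one compound). Blood drawn from 0.08 to 48 h. LC-MS/MS, linear range 0.78−400 ng/mL.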

[2] = tested on: Syrian golden hamster; experiment: Antidyslipidemic activity in high fructose and high-fat diet fed dyslipidemic Syrian golden hamster model assessed as increase in HDL-cholesterol level at 10 mg/kg/day, po for 7 day, po; assay type: functional, Mesocricetus auratus
How it was run: (§2)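 Syrian golden hamsters fed high-fructose high-fat diet; oral dosing in 1% gum acacia at 10, 30, 100 mg/kg (or 25 mg/kg) for 7 days, sham control given vehicle; plasma TG, cholesterol, LDL-C, HDL-C, glycerol and NEFA (kits), lipoprotein lipase activity and body weight; % change versus HFD control, six hamsters per group.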

[3] = tested on: Syrian golden hamster; experiment: Antidyslipidemic activity in high fructose and high-fat diet fed dyslipidemic Syrian golden hamster model assessed as reduction in LDL-cholesterol level at 10 to 100 mg/kg/day for 7 days; assay type: functional, organism-based; details: Mesocricetus auratus; how it was run: as §2
[4] = tested on: Mus musculus; experiment: Antidiabetic activity in diabetic C57BL/KsJ db/db mouse model assessed as improvement in glucose tolerance in hyperglycemia at 1 mg/kg, po measured 2 hrs post dose; assay type: functional
[5] = tested on: Syrian golden hamster; experiment: Antidyslipidemic activity in high fructose and high-fat diet fed dyslipidemic Syrian golden hamster model assessed as reduction in body weight at 25 mg/kg/day for 7 days; assay type: functional, Mesocricetus auratus; set-up: scale not given: the % may be the effect or the level left; how it was run: as §2
[6] = tested on: Syrian golden hamster; experiment: Antidyslipidemic activity in high fructose and high-fat diet fed dyslipidemic Syrian golden hamster model assessed as reduction in glycerol level at 10 mg/kg/day, po for 7 day, po; assay type: functional, Mesocricetus auratus; set-up: scale not given: the % may be the effect or the level left; how it was run: as §2
[7] = tested on: Syrian golden hamster; experiment: Antidyslipidemic activity in high fructose and high-fat diet fed dyslipidemic Syrian golden hamster model assessed as reduction in NEFA level at 10 mg/kg/day, po for 7 day, po; assay type: functional, Mesocricetus auratus; set-up: scale not given: the % may be the effect or the level left; how it was run: as §2
[8] = tested on: Mus musculus; experiment: Antidiabetic activity in diabetic C57BL/KsJ db/db mouse model assessed as reduction in postprandial glucose level in hyperglycemia at 25 mg/kg, po measured 2 hrs post dose; assay type: functional; set-up: scale not given: the % may be the effect or the level left
How it was run: (§3)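 db/db mice (C57BL/KsJ, 12−18 weeks, 40−50 g; selected by glucose 200−350 mg/dL) dosed orally daily for 10 consecutive days at 1, 3, 10, 25 or 50 mg/kg; postprandial blood glucose profile recorded on day 6 with food access interrupted; mean % change versus vehicle in 5 animals per group; Student t test.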

[9] = Tmax in Sprague-Dawley rat at 25 mg/kg, po by LC-MS/MS method; assay type: ADME, organism-based; set-up: dose 25 mg/kg, route oral; details: in vivo; how it was run: as §1
[10] = Mean residence time in Sprague-Dawley rat at 2.5 mg/kg, iv by LC-MS/MS method; assay type: ADME, organism-based; set-up: dose 2.5 mg/kg, route intravenous; details: in vivo
How it was run: (§4)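 Male Sprague−Dawley rats given a single 2.5 mg/kg iv dose; one formulation was DMF/PG/water (2:4:4), 0.2 μ filtered. Blood drawn from 0.08 to 48 h. Plasma assayed by LC-MS/MS with linear range 0.78−400 ng/mL.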

[11] = Volume of distribution in Sprague-Dawley rat at 2.5 mg/kg, iv by LC-MS/MS method; assay type: ADME, organism-based; set-up: dose 2.5 mg/kg, route intravenous; details: in vivo; how it was run: as §4
[12] = tested on: Mus musculus; experiment: Antidiabetic activity in diabetic C57BL/KsJ db/db mouse model assessed as improvement in glucose tolerance in hyperglycemia at 25 mg/kg, po measured 2 hrs post dose; assay type: functional
[13] = tested on: Syrian golden hamster; experiment: Antidyslipidemic activity in high fructose and high-fat diet fed dyslipidemic Syrian golden hamster model assessed as reduction in cholesterol level at 10 to 100 mg/kg/day for 7 days; assay type: functional, organism-based; details: Mesocricetus auratus; how it was run: as §2
[14] = tested on: Mus musculus; experiment: Antidiabetic activity in po dosed diabetic C57BL/KsJ db/db mouse model assessed as reduction in postprandial glucose level in hyperglycemia measured 2 hrs post dose; assay type: functional; how it was run: as §3
[15] = tested on: Syrian golden hamster; experiment: Antidyslipidemic activity in high fructose and high-fat diet fed dyslipidemic Syrian golden hamster model assessed as reduction in LDL-cholesterol level at 30 mg/kg/day, po for 7 day, po; assay type: functional, Mesocricetus auratus; set-up: scale not given: the % may be the effect or the level left; how it was run: as §2
[16] = tested on: Mus musculus; experiment: Antidiabetic activity in diabetic C57BL/KsJ db/db mouse model assessed as improvement in glucose tolerance in hyperglycemia at 10 mg/kg, po measured 2 hrs post dose; assay type: functional
[17] = tested on: Syrian golden hamster; experiment: Antidyslipidemic activity in high fructose and high-fat diet fed dyslipidemic Syrian golden hamster model assessed as increase in HDL-cholesterol level at 25 mg/kg/day for 7 days; assay type: functional, Mesocricetus auratus
[18] = tested on: Mus musculus; experiment: Antidiabetic activity in diabetic C57BL/KsJ db/db mouse model assessed as improvement in glucose tolerance in hyperglycemia at 100 mg/kg, po measured 2 hrs post dose; assay type: functional
[19] = tested on: Syrian golden hamster; experiment: Antidyslipidemic activity in high fructose and high-fat diet fed dyslipidemic Syrian golden hamster model assessed as increase in lipoprotein lipase level at 10 mg/kg/day, po for 7 day, po; assay type: functional, Mesocricetus auratus; how it was run: as §2
[20] = Mean residence time in Sprague-Dawley rat at 25 mg/kg, po by LC-MS/MS method; assay type: ADME, organism-based; set-up: dose 25 mg/kg, route oral; details: in vivo; how it was run: as §1
[21] = Elimination half life in Sprague-Dawley rat at 25 mg/kg, po by LC-MS/MS method; assay type: ADME, organism-based; set-up: dose 25 mg/kg, route oral; details: in vivo, read-out: beta t1/2 (converted); how it was run: as §1
[22] = tested on: Syrian golden hamster; experiment: Antidyslipidemic activity in high fructose and high-fat diet fed dyslipidemic Syrian golden hamster model assessed as increase in HDL-cholesterol level at 100 mg/kg/day, po for 7 days; assay type: functional, Mesocricetus auratus; how it was run: as §2
[23] = tested on: Syrian golden hamster; experiment: Antidyslipidemic activity in high fructose and high-fat diet fed dyslipidemic Syrian golden hamster model assessed as reduction in NEFA level at 30 mg/kg/day, po for 7 day, po; assay type: functional, Mesocricetus auratus; set-up: scale not given: the % may be the effect or the level left; how it was run: as §2
[24] = tested on: Syrian golden hamster; experiment: Antidyslipidemic activity in high fructose and high-fat diet fed dyslipidemic Syrian golden hamster model assessed as reduction in glycerol level at 100 mg/kg/day, po for 7 days; assay type: functional, Mesocricetus auratus; set-up: scale not given: the % may be the effect or the level left; how it was run: as §2
[25] = tested on: Syrian golden hamster; experiment: Antidyslipidemic activity in high fructose and high-fat diet fed dyslipidemic Syrian golden hamster model assessed as reduction in triglyceride level at 10 to 100 mg/kg/day for 7 days; assay type: functional, organism-based; details: Mesocricetus auratus; how it was run: as §2
[26] = tested on: Syrian golden hamster; experiment: Antidyslipidemic activity in high fructose and high-fat diet fed dyslipidemic Syrian golden hamster model assessed as increase in HDL-cholesterol level at 10 to 100 mg/kg/day for 7 days; assay type: functional, organism-based; details: Mesocricetus auratus; how it was run: as §2
[27] = tested on: Syrian golden hamster; experiment: Antidyslipidemic activity in high fructose and high-fat diet fed dyslipidemic Syrian golden hamster model assessed as reduction in cholesterol level at 10 mg/kg/day, po for 7 day, po; assay type: functional, Mesocricetus auratus; set-up: scale not given: the % may be the effect or the level left; how it was run: as §2
[28] = tested on: Syrian golden hamster; experiment: Antidyslipidemic activity in high fructose and high-fat diet fed dyslipidemic Syrian golden hamster model assessed as reduction in triglyceride level at 100 mg/kg/day, po for 7 days; assay type: functional, Mesocricetus auratus; set-up: scale not given: the % may be the effect or the level left
How it was run: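 HFD-fed Syrian golden hamsters, six per group, fed a high-fructose diet. Oral dosing in 1% gum acacia for 7 days. Sham group received vehicle. Plasma TG was measured and body weight tracked. Results given as % change versus HFD control.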

[29] = tested on: Rattus norvegicus; experiment: Volume of distribution in Sprague-Dawley rat at 25 mg/kg, po by LC-MS/MS method; assay type: ADME, organism-based; set-up: dose 25 mg/kg, route oral; details: in vivo; how it was run: as §1
[30] = tested on: Syrian golden hamster; experiment: Antidyslipidemic activity in high fructose and high-fat diet fed dyslipidemic Syrian golden hamster model assessed as reduction in NEFA level at 100 mg/kg/day, po for 7 days; assay type: functional, Mesocricetus auratus; set-up: scale not given: the % may be the effect or the level left; how it was run: as §2
[31] = Cmax in Sprague-Dawley rat at 2.5 mg/kg, iv by LC-MS/MS method; assay type: ADME, organism-based; set-up: dose 2.5 mg/kg, route intravenous; details: in vivo; how it was run: as §4
[32] = tested on: Mus musculus; experiment: Antidiabetic activity in diabetic C57BL/KsJ db/db mouse model assessed as reduction in postprandial glucose level in hyperglycemia at 50 mg/kg, po measured 2 hrs post dose; set-up: scale not given: the % may be the effect or the level left

- CL/F [1]: 62.5 mL/min/kg
- Tmax [9]: 8 h
- MRT [10]: 13.5 h
- Vd [11]: 50.3 L/kg
- MRT [20]: 30.3 h
- half-life [21]: 19.8 h
- Vd [29]: 107.41 L/kg
- Cmax [31]: 523 ng/mL
SMILES: CC(C)(C)NC[C@H](O)COc1ccc2c(=O)cc(-c3cc(OCc4ccccc4)cc(OCc4ccccc4)c3)oc2c1
- Activity [2]: 9.37%
- Activity [3]: Dose-dependent effect
- Activity [4]: 21.46%
- Activity [5]: 14.3%
- Activity [6]: 14.4%
- Activity [7]: 13.1%
- Activity [8]: 38.3%
- Activity [12]: 44.6%
- Activity [13]: Dose-dependent effect
- ED50 [14]: 1.72 mg/kg
- Activity [15]: 34.6%
- Activity [16]: 39.9%
- Activity [17]: 20.5%
- Activity [18]: 59.4%
- Activity [19]: 13.2%
- Activity [22]: 27.9%
- Activity [23]: 26.3%
- Activity [24]: 50.5%
- Activity [25]: Dose-dependent effect
- Activity [26]: Dose-dependent effect
- Activity [27]: 13.8%
- Activity [28]: 76.3%
- Activity [30]: 59.1%
- Activity [32]: 39.1%
